ChEMBL document CHEMBL1124931, “Fluoro carbocyclic nucleosides: synthesis and antiviral activity of 2'- and 6'-fluoro carbocyclic pyrimidine nucleosides including carbocyclic 1-(2-deoxy-2-fluoro-beta-D-arabinofuranosyl)-5-methyluracil and carbocyclic 1-(2-deoxy-2-fluoro-beta-D-arabinofuranosyl)-5-iodouracil” (1990)
In brackets after ≈: the same amount, converted by molar mass.

Columns and labels:
Vero [1] = assay: Cytotoxic effect on Vero cells was determined in mock infected cell monolayers incubated with the compound for 48 hr at 37 degree celsius.; assay type: functional, Chlorocebus sabaeus
In short: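 Mock-infected confluent Vero monolayers exposed to compound for 48 h at 37 °C. Examined microscopically, with gross changes in cell staining, number or morphology scored. The cytotoxic dose is the level affecting 50% of the monolayer.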

Vero [2] = assay: Antiherpes activity was measured in a plaque reduction assay in Vero cells, against HSV-2 strain 186.; assay type: functional; conditions: Chlorocebus sabaeus, read-out: ID50 (the source's name)
In short: (§1)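 Confluent Vero monolayers infected with 30–40 PFU of HSV-1 (KOS) or HSV-2 (186). After 1 h adsorption at 37 °C, overlaid with maintenance medium containing 0.75% carboxymethylcellulose plus a range of compound concentrations. Incubated 2 further days at 37 °C, then fixed and stained and plaques counted. ID50 is the concentration giving 50% inhibition of plaque formation.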

Vero [3] = assay: Antiherpes activity was measured in a plaque reduction assay in Vero cells, against HSV-1 strain KOS.; assay type: functional; conditions: Chlorocebus sabaeus, read-out: ID50 (the source's name); in short: as §1

SMILES | Cytotoxicity (Vero [1]) [µg/mL] | IC50 (Vero [2]) [µg/mL] | IC50 (Vero [3]) [µg/mL]
O=c1[nH]c(=O)n([C@H]2C[C@H](O)[C@@H](CO)[C@@H]2F)cc1I | > 300 | > 300 | > 300
Nc1ccn([C@@H]2C[C@H](CO)[C@@H](O)[C@H]2F)c(=O)n1 | > 300 | 44 (≈ 181 µM) | 18 (≈ 74 µM)
O=c1[nH]c(=O)n([C@H]2C[C@H](O)[C@@H](CO)[C@H]2F)cc1I | > 300 | > 300 | > 300
Nc1ccn([C@@H]2C[C@H](CO)[C@@H](O)[C@@H]2F)c(=O)n1 | > 100 | 82 (≈ 337 µM) | 13 (≈ 53.4 µM)
O=c1[nH]c(=O)n([C@@H]2C[C@H](CO)[C@@H](O)C2)cc1I | 300 | 97 (≈ 275 µM) | 0.07 (≈ 0.199 µM)
Cc1cn(C2CC(CO)C(O)C2F)c(=O)[nH]c1=O (stereo not drawn) | > 100 | > 100 | > 100
O=c1[nH]c(=O)n(C2CC(CO)C(O)C2F)cc1I (stereo not drawn) | > 100 | > 100 | 11 (≈ 29.7 µM)
Cc1cn(C2CC(CO)C(O)C2(F)F)c(=O)[nH]c1=O (stereo not drawn) | > 100 | > 100 | > 100
O=c1ccn(C2CC(O)C(CO)C2F)c(=O)[nH]1 (stereo not drawn) | > 300 | > 300 | > 300
Cc1cn([C@@H]2O[C@H](CO)[C@@H](O)[C@@H]2F)c(=O)[nH]c1=O [5-METHYL-2'-FLUOROARAURACIL] | > 30 | 0.05 (≈ 0.192 µM) | 0.05 (≈ 0.192 µM)
O=c1[nH]c(=O)n([C@H]2C[C@H](O)[C@@H](CO)O2)cc1I [IDOXURIDINE] | > 30 | 0.9 (≈ 2.54 µM) | 0.1 (≈ 0.282 µM)
